# According to ChEMBL document CHEMBL2046339, “Synthesis and evaluation of novel tropane derivatives as potential PET imaging agents for the dopamine transporter” (Bioorg Med Chem Lett, 2012):
# Tests used:
# Nucleic Acid [1] = assay: Ratio of drug uptake in hippocampus to cerebellum of Sprague-Dawley rat at 30 uCi, iv measured after 30 mins by gamma counting; type: ADME, organism-based; conditions: in vivo, 0.5 h
# Summary of the method: (§1)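 Male Sprague-Dawley rats (n = 3) received 30 μCi of the 18F tracer iv and were dissected at 30 min. Brain regions gamma counted as %dose/g against injected-dose aliquots. Regional uptake expressed as a ratio to cerebellum uptake.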
# Nucleic Acid [2] = assay: Ratio of drug uptake in striatum to cerebellum of Sprague-Dawley rat at 30 uCi, iv measured after 30 mins by gamma counting; type: ADME, organism-based; conditions: in vivo, 0.5 h; summary of the method: as §1
# Hypothalamus = assay: Biodistribution in Sprague-Dawley rat hypothalamus at 30 uCi, iv measured after 30 mins by gamma counting; type: ADME, organism-based; conditions: in vivo, 0.5 h
# Summary of the method: (§2)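 Normal male Sprague-Dawley rats (n = 3) received 30 μCi of the 18F tracer iv per rat and were sacrificed at 30 min. Organs removed, weighed and gamma counted. Striatum, hippocampus, cerebellum, cortex and hypothalamus dissected and counted separately. %dose/g calculated against diluted aliquots of the injected dose; mean ± S.D. of 3 rats.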
# Hippocampus = assay: Biodistribution in Sprague-Dawley rat hippocampus at 30 uCi, iv measured after 30 mins by gamma counting; type: ADME, organism-based; conditions: in vivo, 0.5 h; summary of the method: as §2
# Cortex = assay: Biodistribution in Sprague-Dawley rat cortex at 30 uCi, iv measured after 30 mins by gamma counting; type: ADME, organism-based; conditions: in vivo, 0.5 h; summary of the method: as §2
# Striatum = assay: Biodistribution in Sprague-Dawley rat striatum at 30 uCi, iv measured after 30 mins by gamma counting; type: ADME, organism-based; conditions: in vivo, 0.5 h; summary of the method: as §2
# Cerebellum = assay: Biodistribution in Sprague-Dawley rat cerebellum at 30 uCi, iv measured after 30 mins by gamma counting; type: ADME, organism-based; conditions: in vivo, 0.5 h; summary of the method: as §2
# Brain = assay: Biodistribution in Sprague-Dawley rat brain at 30 uCi, iv measured after 30 mins by gamma counting; type: ADME, organism-based; conditions: in vivo, 0.5 h; summary of the method: as §2
# Liver = assay: Biodistribution in Sprague-Dawley rat liver at 30 uCi, iv measured after 30 mins by gamma counting; type: ADME, organism-based; conditions: in vivo, 0.5 h; summary of the method: as §2
# Bone = assay: Biodistribution in Sprague-Dawley rat bone at 30 uCi, iv measured after 30 mins by gamma counting; type: ADME, organism-based, Bone element; conditions: in vivo, 0.5 h; summary of the method: as §2
# Kidney = assay: Biodistribution in Sprague-Dawley rat kidney at 30 uCi, iv measured after 30 mins by gamma counting; type: ADME, organism-based; conditions: in vivo, 0.5 h; summary of the method: as §2
# Lung = assay: Biodistribution in Sprague-Dawley rat lung at 30 uCi, iv measured after 30 mins by gamma counting; type: ADME, organism-based; conditions: in vivo, 0.5 h; summary of the method: as §2
# Muscle tissue = assay: Biodistribution in Sprague-Dawley rat muscle at 30 uCi, iv measured after 30 mins by gamma counting; type: ADME, organism-based; conditions: in vivo, 0.5 h; summary of the method: as §2
# Heart = assay: Biodistribution in Sprague-Dawley rat heart at 30 uCi, iv measured after 30 mins by gamma counting; type: ADME, organism-based; conditions: in vivo, 0.5 h; summary of the method: as §2
# [3] = 1-Octanol-sodium phosphate buffer partition coefficient, log P of the compound at pH 7.4 after 4 mins; type: physicochemical
# Summary of the method: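 Radiolabelled compound added to 3 g 1-octanol and 3 g NaH2PO4 buffer, pH 7.4. Mixture vortexed 1 min and centrifuged 3 min. Octanol layer removed and partition repeated two more times. log P taken from the ratio of counts/mL in octanol vs buffer after the third partition.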
# Blood = assay: Biodistribution in Sprague-Dawley rat blood at 30 uCi, iv measured after 30 mins by gamma counting; type: ADME, organism-based; conditions: in vivo, 0.5 h; summary of the method: as §2
# [4] = molecular target: T1, Sodium-dependent dopamine transporter (Homo sapiens, UniProt Q01959); assay: Displacement of [125I]IPT from DAT overexpressed in LLC-PK1 cell membrane by competitive binding assay
# T1 sequence (Q01959 whole entry): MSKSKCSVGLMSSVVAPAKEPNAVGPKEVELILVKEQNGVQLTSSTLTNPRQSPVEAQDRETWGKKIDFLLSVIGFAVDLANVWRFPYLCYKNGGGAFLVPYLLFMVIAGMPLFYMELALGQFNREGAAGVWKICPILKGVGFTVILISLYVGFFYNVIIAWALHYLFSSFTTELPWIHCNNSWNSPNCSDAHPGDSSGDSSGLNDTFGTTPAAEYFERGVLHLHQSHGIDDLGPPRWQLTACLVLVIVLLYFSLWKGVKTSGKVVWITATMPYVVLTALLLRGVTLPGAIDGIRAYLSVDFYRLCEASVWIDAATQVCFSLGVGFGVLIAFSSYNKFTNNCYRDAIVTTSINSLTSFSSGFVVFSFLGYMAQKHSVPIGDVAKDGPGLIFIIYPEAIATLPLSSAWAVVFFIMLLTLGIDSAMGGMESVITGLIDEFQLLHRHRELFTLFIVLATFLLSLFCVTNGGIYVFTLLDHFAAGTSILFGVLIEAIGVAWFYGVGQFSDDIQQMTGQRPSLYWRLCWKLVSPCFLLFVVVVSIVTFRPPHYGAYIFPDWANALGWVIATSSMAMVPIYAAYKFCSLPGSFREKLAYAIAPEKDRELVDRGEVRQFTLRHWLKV
# [5] = molecular target: T1, Sodium-dependent dopamine transporter; assay: Binding affinity to DAT
Structure (SMILES),Ratio (Nucleic Acid [1]),Ratio (Nucleic Acid [2]),Drug uptake (Hypothalamus) [% ID/g],Drug uptake (Hippocampus) [% ID/g],Drug uptake (Cortex) [% ID/g],Drug uptake (Striatum) [% ID/g],Drug uptake (Cerebellum) [% ID/g],Drug uptake (Brain) [% ID/g],Drug uptake (Liver) [% ID/g],Drug uptake (Bone) [% ID/g],Drug uptake (Kidney) [% ID/g],Drug uptake (Lung) [% ID/g],Drug uptake (Muscle tissue) [% ID/g],Drug uptake (Heart) [% ID/g],logD at 4 min [3],Drug uptake (Blood) [% ID/g],Ki [4] [nM],Kd [5] [nM],Ki [5] [nM]
CN(CC[18F])C[C@H]1[C@@H](c2ccc(Cl)cc2)C[C@@H]2CC[C@H]1N2C,1.21,1.63,0.82,0.79,0.91,1.07,0.65,0.72,3.01,0.43,3.65,5.93,0.27,0.8,1.52,0.1,3.79,–,–
CN(CCC[18F])C[C@H]1[C@@H](c2ccc(Cl)cc2)C[C@@H]2CC[C@H]1N2C,0.8,0.94,0.63,0.54,0.68,0.63,0.66,0.52,2.08,0.5,4.63,11.5,0.22,1.56,1.72,0.1,2.64,–,–
CN(CCOCC[18F])C[C@H]1[C@@H](c2ccc(Cl)cc2)C[C@@H]2CC[C@H]1N2C,–,–,–,–,–,–,–,–,–,–,–,–,–,–,–,–,4.63,–,–
CN(C)C(=O)[C@H]1[C@@H](c2ccc(Cl)cc2)C[C@@H]2CC[C@H]1N2CC[18F],–,–,–,–,–,–,–,–,–,–,–,–,–,–,-0.11,–,699,–,–
CN(C)C(=O)[C@H]1[C@@H](c2ccc(Cl)cc2)C[C@@H]2CC[C@H]1N2CCC[18F],–,–,–,–,–,–,–,–,–,–,–,–,–,–,-0.07,–,135,–,–
CN(C)C[C@H]1[C@@H](c2ccc(Cl)cc2)C[C@@H]2CC[C@H]1N2CC[18F],–,–,–,–,–,–,–,–,–,–,–,–,–,–,1.88,–,18.3,–,–
CN(C)C[C@H]1[C@@H](c2ccc(Cl)cc2)C[C@@H]2CC[C@H]1N2CCC[18F],0.99,1.1,0.43,0.44,0.52,0.49,0.44,0.39,0.86,1.04,2.08,5.58,0.3,0.57,1.98,0.14,26.9,–,–
COC(=O)[C@H]1[C@@H](c2ccc(Cl)cc2)C[C@@H]2CC[C@H]1N2C/C=C/[125I],–,–,–,–,–,–,–,–,–,–,–,–,–,–,–,–,–,1.2,–
Cc1ccc([C@H]2C[C@@H]3CC[C@H]([C@H]2C(=O)OCC[18F])N3C/C=C/I)cc1,–,–,–,–,–,–,–,–,–,–,–,–,–,–,–,–,–,–,12
